# Screening results from PubChem.
# Shown are actives, neighbours in structure and some others; about 2.9% of the full set was active somewhere.
# TRPC4 block – TRPC4 (mouse) channel inhibition; B-score at 10 µM; HEK293 TRPC4beta/mu-opioid, DAMGO-evoked Fluo4 calcium flux; hits give low values; actives 0.39% (n = 300,000); Q9QUQ5; AID 2247;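 active means B-score over 3 SD under the library average, no early fluorescence shift, positive overall ratio signal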
#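 Assay system: HEK293 cells with stable TRPC4beta plus mu-opioid receptor expression. Dosing: single dose. Measured by: Fluo4 Ca2+ flux fluorescence. Also added: DAMGO in two steps, submaximal then maximal. Read-out: B score from integrated Fluo4 fluorescence ratio.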
# TRPC4 agonist – opens the mouse TRPC4 cation channel | B-score at 10 µM | Q9QUQ5 | HEK293 TRPC4beta/mu-opioid, Fluo4 calcium fluorescence; hits give high values | actives 0.49% (n = 310,000);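 active means B-score above 5 SD of library B-scores, and initial fluorescence ratio not above library mean plus 5 SD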;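 further: positive B-score marks a calcium rise read as TRPC4 activation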
#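 Assay system: HEK293 stable line with TRPC4beta plus mu-opioid receptor; schedule: 45 min room-temperature Fluo4 loading, 110 s read; technique: kinetic Fluo4 calcium fluorescence; evaluation: integrated baseline-normalised fluorescence ratio, converted to per-well B score; controls: buffer (low) and maximal DAMGO (high)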
# TRPC6 act – mouse TRPC6 channel activation; actives 0.13% (n = 310,000); HEK293-TRPC6 membrane potential dye fluorescence; hits give high values; Q61143; B-score at 10 µM; AID 2550;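 active means B-score of the integrated fluorescence ratio above library mean plus 3 SD, and starting fluorescence ratio within library mean plus 5 SD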;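 further: higher score means more depolarization so channel activation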
# Kir21 inh – inhibitors of mouse Kir2.1 inward-rectifier potassium channel; P35561; HEK293-Kir2.1, FluxOR thallium flux fluorescence; hits give low values; B-score at 10 µM; actives 0.85% (n = 310,000); AID 1672;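 active means fluorescence ratio B-score at or below minus 3 SD of library scores, with starting-brightness B-score within 2 SD, cut at about -4.2 in these data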;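 further: channel flux triggered by added potassium and thallium sulfate stimulus; B-score of peak minus minimum fluorescence over baseline after thallium stimulus; more negative B-score means stronger Kir2.1 block with less thallium influx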
# TRPC4 PAM – allosteric potentiators of mouse TRPC4 channel; actives 0.42% (n = 310,000); Q9QUQ5; HEK293 TRPC4beta/mu-opioid, DAMGO EC20, Fluo-4 Ca2+ flux; hits give high values; B-score at 10 µM;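 active means B-score of calcium response area above 5 SD of library B-scores, with initial fluorescence ratio within 5 SD of library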;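 further: B-score of integrated fluorescence ratio over time as area under calcium response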
# TRPC6 inh – inhibitors of mouse TRPC6 channel; HEK293-TRPC6, membrane potential dye, ACh-evoked depolarization; hits give low values; B-score at 10 µM; actives 1.1% (n = 310,000);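 active means B-score under library mean minus 3 SD, initial fluorescence not abnormally high, positive integrated signal ratio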;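 further: B-score derived from integrated fluorescence ratio over the kinetic read; more negative B-score means stronger inhibition of depolarization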
# Numbers without * were called inactive; i = inactive; · = no result given.
SMILES,TRPC4 block,TRPC4 agonist,TRPC6 act,Kir21 inh,TRPC4 PAM,TRPC6 inh
COC(=O)NNC(=O)Cc1cccc2ccccc12,i,i,i,0.4,i,i
CCC1S/C(=N/N=C/c2ccco2)N(Cc2ccccc2)C1=O (configuration not stated),i,i,i,-0.69,i,i
CC(C)(C)c1ccc(S(=O)(=O)N2CCN(C3CCCC3)CC2)cc1,i,i,i,0.39,i,i
Cc1[nH][nH]c(=O)c1C(c1ccc(-c2cccc(Cl)c2)o1)c1c(C)[nH][nH]c1=O,i,i,i,-6.6*,i,i
CSc1ccc(Cc2ccc(Cl)cc2Cl)nn1,i,i,i,-1.4,i,i
Cc1cc(NC(=O)C(C)SCC(=O)O)no1 (configuration not stated),i,i,i,0.51,i,i
CCN(c1ccccc1)S(=O)(=O)c1ccc(Cl)c(NC(=O)CN2CCCCCC2)c1,i,i,18*,0.43,i,i
CCCCCN(C(=O)CN(C)Cc1ccc(OC)cc1OC)c1c(N)n(CCCC)c(=O)[nH]c1=O,i,i,i,-0.97,i,i
COc1ccc(CN2CCC(N(CCc3ccccc3)Cc3ccccc3)CC2)c(OC)c1,i,143*,i,-4.7*,i,i
O=C(N/N=C/c1ccccc1[N+](=O)[O-])c1cnccn1,i,i,i,0.02,20*,i
COc1ccc(C2CC(c3ccc4ccccc4c3)=NN2C(=O)CNC2CCCCC2)cc1 (configuration not stated),i,i,i,-1.5,i,i
Cc1nnc(Nc2ccc(C(=O)NCCO)cc2)c2ccccc12,i,i,i,-1.8,i,i
Cc1ccc(/C=C(\C#N)C(=O)NCC2CCCO2)o1 (configuration not stated),i,55*,i,-1.1,i,i
COc1ccccc1CC(=O)Nc1cc2oc3ccccc3c2cc1OC,i,i,i,0.56,i,i
O=C(CSc1c2c(nc3cc(Cl)ccc13)CCCC2)NCCCN1CCOCC1,i,i,i,-1.7,i,i
Cc1ccc(C)c(N(CC(=O)N/N=C/c2ccc(-c3ccc([N+](=O)[O-])cc3)o2)S(=O)(=O)c2ccccc2)c1,i,i,i,-0.02,i,i
CCOC(=O)CC(NC(=O)c1cc2cc(Cl)cc(Cl)c2oc1=O)c1cccc([N+](=O)[O-])c1 (configuration not stated),i,i,i,0.08,21*,i
COc1cc(OC)c(/C=N/NC(=O)c2ccncc2)cc1Br,i,i,i,-1.4,i,i
CCCCNCc1cc(Br)c(OCc2cccs2)c(OC)c1,i,i,i,-12*,i,i
COc1ccc(N2C(=O)/C(=C/c3ccc([N+](=O)[O-])cc3)C=C2c2ccccc2)cc1,i,i,i,-0.13,i,i
CCCN1CCC(NC(=O)Cc2ccc(C)cc2)CC1,i,62*,i,-0.1,10*,i
CCOC(=O)N1CCC(NC(=O)Cc2ccccc2)CC1,i,i,i,-0.32,i,i
COc1ccc(-c2nc(CSCC(=O)NCCC3=CCCCC3)c(C)o2)cc1OC,i,i,i,-5.1*,i,i
CCc1ccc(OCC(=O)Nc2ccc3c(c2)OCCO3)cc1,i,i,i,-4.7*,i,i
Cc1cccc(N2CCN(CC(=O)Nc3nccs3)CC2)c1C,i,i,13*,0.78,i,-5.6*
Cc1c(C(=O)NC2CCS(=O)(=O)C2)oc2ccccc12 (configuration not stated),i,i,i,0.36,i,i
NC(=S)Nc1cc2ccccc2c2ccccc12,i,i,i,-2.5,14*,i
